Compounds with a hit are over-represented: about 1.8% of the library has one in this group of screens.
p-CIP stab down = compounds decreasing mouse p/CIP protein stability. Q05BA5. F442A p/CIP-EGFP cells, EGFP fluorescence, 16 h. decrease of EGFP signal, % at 10 µM. 0.01% of 290,000 active;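 active = EGFP signal decrease of at least 30% at 10 µM or well 3 SD below plate mean, unless failing retest; inactive = the rest, including hits failing retest or dose response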
APOBEC3G inh = blocks human APOBEC3G single-stranded DNA deamination; Q9HC16; recombinant A3G, ssDNA deamination FAM/TAMRA fluorescence; inhibition, % at 20 µM; 0.28% of 330,000 active;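 active = inhibition of at least 40% at 20 µM, with no more than 30% in the related APOBEC3A deaminase screen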;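 note: plate controls were DMSO wells with A3G for no effect and wells lacking A3G enzyme for full effect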
PHOSPHO1 inh = inhibitors of human PHOSPHO1 phosphatase | Q8TCT1 | recombinant PHOSPHO1, absorbance phosphatase assay | inhibition, % at 13.3 µM | 1.1% of 290,000 active | AID 1565; in the data active = inhibition above about 60%
Tb MetRS inh = Trypanosoma brucei MetRS inhibition | inhibition, % at 11.9 µM | 0.4% of 360,000 active | purified T. brucei MetRS, ATP depletion, Kinase-Glo luminescence;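 active = inhibition above a per-plate cutoff of the control wells' mean inhibition plus 3 SD, cut at about 5.5% in these data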;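 note: 0% = DMSO wells median and 100% = median of wells with control inhibitor compound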
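Dosing: 11.9 µM single point; system: parasite MetRS enzyme; technique: luminescence of leftover ATP; times: 15 min enzyme-compound preincubation, 2 h reaction, 10 min detection, 25 °C; replicates: each compound tested once; read-out basis: percent inhibition relative to median high and low control wells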
APOBEC3A inh = human APOBEC3A DNA deaminase inhibition | P31941 | recombinant A3A, FAM/TAMRA ssDNA deamination fluorescence | inhibition, % at 20 µM | 0.41% of 330,000 active | AID 493011;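 active = at least 40% inhibition at 20 µM here, with at most 30% in a related deaminase screen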;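 note: plate controls were A3A with DMSO for no effect and wells lacking A3A enzyme for full effect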
Target sequence (P31941 whole entry, looked up): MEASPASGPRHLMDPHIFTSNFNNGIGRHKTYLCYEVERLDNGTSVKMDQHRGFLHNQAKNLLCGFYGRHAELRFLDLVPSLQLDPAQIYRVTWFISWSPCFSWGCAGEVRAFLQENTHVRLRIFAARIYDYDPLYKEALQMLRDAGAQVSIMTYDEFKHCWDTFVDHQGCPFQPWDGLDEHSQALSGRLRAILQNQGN
Tb MetRS conf = confirmation of Trypanosoma brucei MetRS inhibitors. shares compounds with Tb MetRS inh. T. brucei MetRS enzyme, luminescence (ATP depletion). AID 624412. inhibition, % at 11.9 µM. 93% of 1,400 active; in the data active = inhibition above about 7%
Jurkat tox = Jurkat T cell cytotoxicity for MetRS hits; shares compounds with Tb MetRS inh; Jurkat cells viability, ATP luminescence; inhibition, % at 8.3 µM; 12% of 1,400 active; AID 624413; in the data active = inhibition above about 15%;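 note: 0% = vehicle and 100% = reference inhibitor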
TbMetRS FP orth = inhibits T. brucei methionyl tRNA synthetase in orthogonal FP test | inhibition, % at 11.9 µM | shares compounds with Tb MetRS inh | purified T. brucei MetRS, fluorescence polarization | 44% of 1,400 active; in the data active = inhibition above about 17%;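 note: 0% = vehicle wells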
Active calls of the source: *; x = no result given; ! = not active in a repeat.

SMILES	p-CIP stab down	APOBEC3G inh	PHOSPHO1 inh	Tb MetRS inh	APOBEC3A inh	Tb MetRS conf	Jurkat tox	TbMetRS FP orth
CCOC(=O)c1sc(N/N=C/c2cccc(C)c2)nc1C	-3	-12	30	0	-5	x	x	x
Cc1ccc(N(CC(=O)NC2CCCCC2)C(=O)CNC(=O)c2ccco2)cc1F	2	-13	45	0	-5	x	x	x
CCn1c(COc2ccc(Cl)cc2)nnc1SCc1nc2ccccc2[nH]1	-6	-8	91*	54*	-6	58*	12	36*
CNC(=S)NNC(=O)c1ccc(=O)n(Cc2ccc(Cl)cc2Cl)c1	-19	-6	-105	7.8*	-3	20*	11	7
COc1ccc(CCCNC(=O)C2(C)Cc3c(-c4cccc(C(N)=O)c4)ccnc3O2)cc1 (stereo not given)	x	x	x	6.6*	x	5	49*	1
O=C(CCC(=O)OCc1ccc(Br)cc1)Nc1ccccc1	-9	-6	11	6.1*	-6	14*	-3	6
O=C1CC(NS(=O)(=O)c2cc(F)ccc2F)CN1c1cccc(F)c1 (stereo not given)	x	-8	x	0	-2	x	x	x
CC(C)(Oc1ccc(Cl)cc1)C(=O)OCc1nc2ccsc2c(=O)[nH]1	x	-5	x	20*	-1	64*	3	38*
O=C(Nc1ccccc1)Nc1ccc(Cl)c(S(=O)(=O)N2CCOCC2)c1	-3	-10	-10	15*	1	19*	14	15
COc1cccc(C(c2c(C)[nH]n(-c3ccccc3)c2=O)c2c(C)[nH]n(-c3ccccc3)c2=O)c1O	x	-1	x	8.1*	5	2	-2	2
COC(=O)CC/C(O)=C1\C(=O)CC(C)(C)CC1=NCc1nc2ccccc2[nH]1	-11	-2	36	48*	1	67*	-4	35*
O=C(COC(=O)c1ccc(O)cc1)Nc1ccc(S(=O)(=O)N2CCCC2)cc1	x	-5	x	0	0	x	x	x
S=C(Nc1ccccc1)Nc1nc2ccccc2n1CCOc1ccccc1	10	-6	11	18*	-4	5	0	3
O=C1CC(=O)N(Cc2ccco2)C(=O)N1	26	92	36	0	98	x	x	x
CC(C)(C)NC(=O)Cn1nnc(-c2ccc(OCc3c(F)cccc3Cl)cc2)n1	-6	-10	39	-1	0	x	x	x
O=C1N(Cc2cccc(Cl)c2)C[C@@H]2C[C@@H](c3c[nH]c4ccccc34)N3CCC[C@@]123	-2	-4	-24	5.9*	4	11*	5	8
O=C(CN1CCc2cc3c(cc2C1)OCCCO3)Nc1cccc(Br)c1	-1	-5	44	0	-3	x	x	x
O=[N+]([O-])c1ccccc1/C=C/C=N/n1c(-c2ccccc2)n[nH]c1=S	0	6	-17	0	-4	x	x	x
COc1ccc2c(C)cc(SCC(=O)Nc3nsc(-c4ccc(C)cc4)n3)nc2c1	-12	-2	-6	-2	-2	x	x	x
COc1ccc(NC(=O)COC(=O)Cc2ccc(Br)cc2)cc1	9	-1	2	1	3	x	x	x
O=C(c1ccc(F)cc1)c1c[nH]c(C(=O)NCCCN2CCOCC2)c1	-2	-7	5	0	-2	x	x	x
O=C(Cn1c(=O)[nH]c2ccccc2c1=O)N1CCN(Cc2ccc3c(c2)OCO3)CC1	-12	0	18	-1	-4	x	x	x
CCn1cnc2cc(NCc3cccc(OC)c3O)ccc21	41	-5	-31	18*	-3	36*	4	15
NC(=O)c1nsc(C(=O)N(CC(=O)NCc2ccc3c(c2)OCO3)C2CCCC2)c1N	0	-3	22	0	-4	x	x	x
COc1ccc(S(=O)(=O)C(C#N)c2nc3ccccc3nc2N2CCCC(C)C2)cc1 (stereo not given)	-35	-1	59	1	-6	x	x	x
COc1cccc(Nc2nc3ccccc3c(=O)[nH]2)c1	12	-1	36	8.6*	-1	18*	0	6
Cc1cc(C(=O)CSc2ncnc3ccccc23)c(C)n1C1CC1	x	-8	x	0	-3	x	x	x
FC(F)(F)c1cccc(CNC(=S)Nc2ccccc2)c1	-6	-2	62*	15*	2	29*	1	9
COc1cccc(Nc2nc(-c3sc(C)nc3C)cs2)c1	-5	-2	-8	0	-3	x	x	x
O=C(O)c1ccc(NC(=O)c2cccc(S(=O)(=O)Nc3ccc(C(=O)O)cc3)c2)cc1	-11	3	3	0	2	x	x	x

From PubChem
